From ChEMBL document CHEMBL1949660 (Bioorg Med Chem Lett, 2012)

How the values were obtained:
Histamine H3 receptor [1] = target: Histamine H3 receptor (Rattus norvegicus, UniProt Q9QYN8); experiment: Displacement of [3H]NAMH from rat histamine H3 receptor expressed in CHO cells; format: cell-based
Summary of the method: (§1)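 Radioligand displacement of [³H]NAMH from membranes isolated from CHO cells transfected with cloned human H₃ or rat H₃ receptors.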

Histamine H3 receptor [2] = target: Histamine H3 receptor (Homo sapiens, UniProt Q9Y5N1); experiment: Displacement of [3H]NAMH from human histamine H3 receptor expressed in CHO cells; format: cell-based; summary of the method: as §1
[3] = Clearance in rat at 1 mg/kg, iv; format: ADME, organism-based; parameters: dose 1 mg/kg, route intravenous; conditions: in vivo
Summary of the method: (§2)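 Rat PK: iv dose with vehicle 3% DMSO, 30% solutol, 67% phosphate buffered saline. Oral 5 mg/kg dose with vehicle 50% Tween 80, 40% propylene carbonate, 10% propylene glycol.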

[4] = Half life in rat at 1 mg/kg, iv; format: ADME, organism-based; parameters: dose 1 mg/kg, route intravenous; conditions: in vivo; summary of the method: as §2
[5] = Cmax in rat at 5 mg/kg, po; format: ADME, organism-based; parameters: dose 5 mg/kg, route oral; conditions: in vivo
[6] = Volume of distribution in rat at 1 mg/kg, iv; format: ADME, organism-based; parameters: dose 1 mg/kg, route intravenous; conditions: in vivo; summary of the method: as §2
[7] = Ratio drug uptake in brain to plasma of rat at 10 mg/kg, ip measured after 6 hrs; format: ADME, organism-based; parameters: dose 10 mg/kg, route intraperitoneal; conditions: read-out: BPR
[8] = Oral bioavailability in rat at 5 mg/kg; format: ADME, organism-based; conditions: in vivo; summary of the method: as §2
[9] = target: Sodium-dependent dopamine transporter (Homo sapiens) (UniProt Q01959); experiment: Inhibition of DAT at 10 uM
Sodium-dependent dopamine transporter (Homo sapiens), sequence (Q01959 whole entry): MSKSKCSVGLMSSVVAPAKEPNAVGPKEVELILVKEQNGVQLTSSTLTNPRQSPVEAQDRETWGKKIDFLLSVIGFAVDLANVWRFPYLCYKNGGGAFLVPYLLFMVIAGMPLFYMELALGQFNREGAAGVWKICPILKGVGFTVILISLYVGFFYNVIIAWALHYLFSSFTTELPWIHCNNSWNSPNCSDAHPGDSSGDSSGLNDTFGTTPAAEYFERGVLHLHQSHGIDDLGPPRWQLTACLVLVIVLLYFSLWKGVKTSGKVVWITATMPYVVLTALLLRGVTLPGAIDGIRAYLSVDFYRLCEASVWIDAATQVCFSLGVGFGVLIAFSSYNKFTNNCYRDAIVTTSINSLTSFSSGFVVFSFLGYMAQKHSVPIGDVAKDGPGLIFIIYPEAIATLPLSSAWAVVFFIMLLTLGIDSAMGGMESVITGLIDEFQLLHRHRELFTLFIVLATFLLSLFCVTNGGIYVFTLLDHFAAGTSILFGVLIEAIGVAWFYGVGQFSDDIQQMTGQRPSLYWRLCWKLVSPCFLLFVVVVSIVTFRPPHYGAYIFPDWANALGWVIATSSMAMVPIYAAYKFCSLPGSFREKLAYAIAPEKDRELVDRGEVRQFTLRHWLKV

Histamine H3 receptor (Rattus norvegicus, UniProt Q9QYN8), sequence (Q9QYN8 whole entry): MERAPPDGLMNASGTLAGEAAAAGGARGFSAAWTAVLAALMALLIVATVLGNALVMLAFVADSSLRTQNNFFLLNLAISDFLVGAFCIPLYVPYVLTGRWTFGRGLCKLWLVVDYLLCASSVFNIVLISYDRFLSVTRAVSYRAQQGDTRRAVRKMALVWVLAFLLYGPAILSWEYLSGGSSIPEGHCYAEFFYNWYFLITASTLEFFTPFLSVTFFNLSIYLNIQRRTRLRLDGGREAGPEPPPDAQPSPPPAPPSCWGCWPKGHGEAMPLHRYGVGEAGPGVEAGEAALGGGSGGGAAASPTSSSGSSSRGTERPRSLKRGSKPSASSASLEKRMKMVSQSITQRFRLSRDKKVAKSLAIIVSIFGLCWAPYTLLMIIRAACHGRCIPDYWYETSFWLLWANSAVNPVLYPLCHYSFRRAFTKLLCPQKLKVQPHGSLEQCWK
Histamine H3 receptor (Homo sapiens, UniProt Q9Y5N1), sequence (Q9Y5N1 whole entry): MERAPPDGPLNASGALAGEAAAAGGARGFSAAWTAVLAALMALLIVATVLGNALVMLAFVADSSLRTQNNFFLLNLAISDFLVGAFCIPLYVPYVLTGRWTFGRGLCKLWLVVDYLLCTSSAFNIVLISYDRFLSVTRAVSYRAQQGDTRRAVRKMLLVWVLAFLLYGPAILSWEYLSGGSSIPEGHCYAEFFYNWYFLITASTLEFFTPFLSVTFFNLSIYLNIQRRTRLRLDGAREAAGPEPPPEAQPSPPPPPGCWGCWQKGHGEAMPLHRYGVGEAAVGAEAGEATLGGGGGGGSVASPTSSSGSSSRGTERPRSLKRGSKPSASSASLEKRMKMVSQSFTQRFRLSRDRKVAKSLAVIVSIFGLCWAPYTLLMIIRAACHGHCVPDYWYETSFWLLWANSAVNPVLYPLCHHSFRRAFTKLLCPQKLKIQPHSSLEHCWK

SMILES | Ki (Histamine H3 receptor [1]) | Ki (Histamine H3 receptor [2]) | further results
Cn1nc(-c2ccc(OC3CCN(C4CCC4)CC3)cc2)ccc1=O | 3.1 nM | 2.4 nM | –
O=c1ccc(-c2ccc(OC3CCN(C4CCCC4)CC3)nc2)n[nH]1 | 51 nM | 26 nM | –
Cn1nc(-c2ccc(OC3CCN(C4CCCC4)CC3)nc2)ccc1=O | 12 nM | 5.9 nM | –
O=c1ccc(-c2ccc(OC3CCN(C4CCCC4)CC3)cc2)n[nH]1 | 7 nM | 5.1 nM | –
CC1(C)CC(c2ccc(OC3CCN(C4CCC4)CC3)nc2)=NNC1=O | 28 nM | 12 nM | –
CC1(C)CC(c2ccc(OC3CCN(C4CCC4)CC3)c(F)c2)=NNC1=O | 7.2 nM | 7.1 nM | –
C[C@H]1CC(=O)NN=C1c1ccc(OC2CCN(C3CCC3)CC2)cc1 | 13 nM | – | clearance [3]: 23 mL/min/kg; half-life [4]: 4.4 h; Cmax [5]: 253 ng/mL; Vd [6]: 7.6 L/kg; Kp at 6 h [7]: 5.3; bioavailability [8]: 56%; inhibition [9]: 13%
Cn1nc(-c2ccc(OC3CCNCC3)cc2)ccc1=O | > 1000 nM | 695 nM | –
CC(C)n1nc(-c2ccc(OC3CCN(C4CCC4)CC3)nc2)ccc1=O | 9.4 nM | 6.5 nM | –
Cc1cc(=O)[nH]nc1-c1ccc(OC2CCN(C3CCC3)CC2)cc1 | 6.3 nM | 4.4 nM | –
